# Data as given in ChEMBL document CHEMBL1136924 (J Med Chem, 2009).
# Activity calls are given as the source filed them.
# How the values were obtained:
# [1] = target: T1, 5-hydroxytryptamine receptor 3A (Rattus norvegicus, UniProt P35563); experiment: Displacement of [3H]LY278584 from 5HT3 receptor in rat cortical homogenate
# T1 sequence (P35563 whole entry): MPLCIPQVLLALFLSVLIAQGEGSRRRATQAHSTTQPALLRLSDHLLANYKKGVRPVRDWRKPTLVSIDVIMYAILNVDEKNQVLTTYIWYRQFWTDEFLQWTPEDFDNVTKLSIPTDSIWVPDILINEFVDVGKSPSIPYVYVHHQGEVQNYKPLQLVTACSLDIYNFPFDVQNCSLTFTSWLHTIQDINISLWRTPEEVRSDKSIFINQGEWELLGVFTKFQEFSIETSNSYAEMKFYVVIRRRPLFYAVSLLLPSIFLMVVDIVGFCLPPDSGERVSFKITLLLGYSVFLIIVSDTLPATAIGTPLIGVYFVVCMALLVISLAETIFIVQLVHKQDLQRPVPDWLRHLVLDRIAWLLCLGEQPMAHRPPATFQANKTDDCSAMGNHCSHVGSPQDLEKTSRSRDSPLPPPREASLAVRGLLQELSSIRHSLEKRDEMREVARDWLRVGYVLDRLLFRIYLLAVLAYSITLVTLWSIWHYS
# Rattus norvegicus = experiment: Antagonist activity at 5HT3 receptor in iv dosed urethane-anesthetized Sprague-Dawley rat assessed as inhibition of 1-phenylbiguanide-induced bradycardia administered 5 mins before 1-phenylbiguanide challenge measured after 5 to 30 mins post-treatment by von Bezold-Jarisch reflex test; type: functional; conditions: for ED50: read-out: ID50 (the source's name)
# [2] = target: T2, 5-hydroxytryptamine receptor 3A (Cavia porcellus) (UniProt O70212); experiment: Agonist activity at 5HT3 receptor in spontaneously beating guinea pig right atrium assessed as positive chronotropic potency; type: functional, tissue-based; conditions: Cardiac atrium
# T2 sequence (whole entry): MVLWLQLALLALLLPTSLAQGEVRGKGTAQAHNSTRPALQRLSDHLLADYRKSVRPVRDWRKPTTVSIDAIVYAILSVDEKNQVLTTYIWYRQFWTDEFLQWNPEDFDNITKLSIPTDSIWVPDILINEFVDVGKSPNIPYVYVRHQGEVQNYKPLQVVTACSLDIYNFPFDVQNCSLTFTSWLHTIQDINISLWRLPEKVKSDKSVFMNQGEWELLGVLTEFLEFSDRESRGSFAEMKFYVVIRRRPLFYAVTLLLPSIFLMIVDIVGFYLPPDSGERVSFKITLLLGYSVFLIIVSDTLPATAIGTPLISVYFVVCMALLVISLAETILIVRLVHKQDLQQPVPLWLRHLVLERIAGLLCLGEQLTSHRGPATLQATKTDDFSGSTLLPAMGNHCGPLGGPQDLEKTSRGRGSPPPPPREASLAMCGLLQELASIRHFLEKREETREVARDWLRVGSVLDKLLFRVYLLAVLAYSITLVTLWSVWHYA
# How it was run: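 Isolated guinea pig atria in PSS (Tyrode) with ketanserin 1 µM, 95% O2-5% CO2, pH 7.4, 35 °C. Right atrium beating spontaneously (rate); left atrium paced 1 Hz, 0.6-0.8 ms pulses near 50% threshold (force). Isometric recording after 45-60 min stabilization.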
# [3] = target: T2, 5-hydroxytryptamine receptor 3A (Cavia porcellus); experiment: Agonist activity at 5HT3 receptor in guinea pig thoracic aorta assessed as positive contractility potency at 100 uM; type: functional, tissue-based
# How it was run: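 Guinea pig aortic helicoidal strips in PSS at 35 °C, aerated, under 1 g resting force, washed every 20 min for 1 h. Compounds added cumulatively 0.1-100 µM (DMSO vehicle); isometric contraction recorded.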
# [4] = target: 5-hydroxytryptamine receptor 4 (Cavia porcellus, UniProt O70528); experiment: Displacement of [3H]GR-113808 from 5HT4 receptor in guinea pig striatum
# [5] = target: T2, 5-hydroxytryptamine receptor 3A (Cavia porcellus); experiment: Intrinsic activity at 5HT3 receptor in spontaneously beating guinea pig right atrium assessed as positive chronotropic potency relative to serotonin; conditions: Cardiac atrium
# How it was run: (§1)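 Guinea pig left and right atria were hung in a 15 mL bath of PSS (pH 7.4, 95% O2-5% CO2, 35 °C) with ketanserin 1 µM. The right atrium beat spontaneously; the left was paced at 1 Hz. Cumulative doses (0.1-100 µM; DMSO ≤0.3%) were added after 45-60 min stabilization. Rate or isometric force was recorded. EC50 came from Probit analysis, n≥4. Intrinsic activity was taken relative to 5-HT.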
# [6] = target: 5-hydroxytryptamine receptor 2A (Rattus norvegicus, UniProt P14842); experiment: Displacement of [3H]ketanserin from 5HT2A receptor in rat cortex
# [7] = target: T2, 5-hydroxytryptamine receptor 3A (Cavia porcellus); experiment: Agonist activity at 5HT3 receptor in voltage-stimulated guinea pig left atrium assessed as positive inotropic potency at 100 uM; type: functional, tissue-based; conditions: Cardiac atrium; how it was run: as §1
# [8] = target: T3, 5-hydroxytryptamine receptor 1A (Rattus norvegicus, UniProt P19327); experiment: Displacement of [3H]8-OHDPAT from 5HT1A receptor in rat hippocampus; type: tissue-based
# T3 sequence (P19327 whole entry): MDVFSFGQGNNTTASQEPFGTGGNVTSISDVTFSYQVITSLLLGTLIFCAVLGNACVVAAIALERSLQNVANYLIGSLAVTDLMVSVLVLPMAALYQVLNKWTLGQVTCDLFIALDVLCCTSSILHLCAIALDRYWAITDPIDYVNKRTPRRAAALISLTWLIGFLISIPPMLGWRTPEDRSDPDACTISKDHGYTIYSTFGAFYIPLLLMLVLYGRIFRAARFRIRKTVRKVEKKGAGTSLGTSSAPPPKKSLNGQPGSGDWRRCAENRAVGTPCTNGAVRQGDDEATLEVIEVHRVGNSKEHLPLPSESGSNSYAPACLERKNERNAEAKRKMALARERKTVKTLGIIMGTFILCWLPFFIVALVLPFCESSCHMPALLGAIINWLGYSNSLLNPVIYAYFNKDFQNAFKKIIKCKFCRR
# [9] = target: T1, 5-hydroxytryptamine receptor 3A; experiment: Displacement of [3H]zacopride from 5HT3 receptor in rat cortex
# [10] = target: T2, 5-hydroxytryptamine receptor 3A (Cavia porcellus); experiment: Agonist activity at 5HT3 receptor in spontaneously beating guinea pig right atrium assessed as positive chronotropic potency at 100 uM; type: functional, tissue-based; conditions: Cardiac atrium; how it was run: as §1
# [11] = target: T4, 5-hydroxytryptamine receptor 3A (Cavia porcellus, UniProt O70212); experiment: Antagonist activity at 5HT3 receptor in spontaneously beating guinea pig right atrium assessed as inhibition of serotonin-induced maximum response by noncompetitive binding assay; type: tissue-based, Cardiac atrium
# T4 sequence (O70212 whole entry): T2 sequence (whole entry)
# How it was run: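 Spontaneously beating guinea pig right atrium; 5-HT concentration-response curves (0.001-1.0 µM) before and after 30 min antagonist exposure at three concentrations. IC50 is inhibition of 50% of maximal 5-HT response, Probit analysis, n = 4-6.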
# D(2) dopamine receptor = D(2) dopamine receptor (Rattus norvegicus, UniProt P61169); experiment: Displacement of [3H]spiperone from dopamine D2 receptor in rat striatum
# [12] = target: Muscarinic acetylcholine receptor; experiment: Displacement of [3H]QNB from muscarinic receptor in rat cortex
# D(1A) dopamine receptor = D(1A) dopamine receptor (Rattus norvegicus, UniProt P18901); experiment: Displacement of [3H]SCH-23390 from dopamine D1 receptor in rat striatum
# Sequence of D(1A) dopamine receptor (P18901 whole entry): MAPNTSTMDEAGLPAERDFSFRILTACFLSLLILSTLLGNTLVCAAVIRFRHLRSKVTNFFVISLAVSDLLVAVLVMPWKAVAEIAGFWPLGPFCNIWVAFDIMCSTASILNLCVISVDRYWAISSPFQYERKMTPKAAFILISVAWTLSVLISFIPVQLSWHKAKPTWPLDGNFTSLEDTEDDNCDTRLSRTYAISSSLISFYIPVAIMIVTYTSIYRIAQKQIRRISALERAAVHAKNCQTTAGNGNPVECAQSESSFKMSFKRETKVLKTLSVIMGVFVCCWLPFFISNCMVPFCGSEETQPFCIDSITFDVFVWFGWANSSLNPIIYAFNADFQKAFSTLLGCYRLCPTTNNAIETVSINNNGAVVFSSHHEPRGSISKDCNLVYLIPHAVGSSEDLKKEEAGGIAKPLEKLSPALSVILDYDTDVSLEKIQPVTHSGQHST
# Sequence of 5-hydroxytryptamine receptor 4 (O70528 whole entry): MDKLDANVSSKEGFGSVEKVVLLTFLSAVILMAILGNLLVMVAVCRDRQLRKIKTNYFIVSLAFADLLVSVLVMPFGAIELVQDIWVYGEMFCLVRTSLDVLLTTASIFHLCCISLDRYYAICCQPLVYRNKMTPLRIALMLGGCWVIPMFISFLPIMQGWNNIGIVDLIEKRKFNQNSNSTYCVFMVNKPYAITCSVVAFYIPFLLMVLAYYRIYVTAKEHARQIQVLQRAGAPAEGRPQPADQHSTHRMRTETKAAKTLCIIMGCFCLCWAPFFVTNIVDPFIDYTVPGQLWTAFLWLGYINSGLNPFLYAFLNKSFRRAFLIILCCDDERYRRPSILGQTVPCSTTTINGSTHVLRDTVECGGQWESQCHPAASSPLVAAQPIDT
# Sequence of 5-hydroxytryptamine receptor 2A (P14842 whole entry): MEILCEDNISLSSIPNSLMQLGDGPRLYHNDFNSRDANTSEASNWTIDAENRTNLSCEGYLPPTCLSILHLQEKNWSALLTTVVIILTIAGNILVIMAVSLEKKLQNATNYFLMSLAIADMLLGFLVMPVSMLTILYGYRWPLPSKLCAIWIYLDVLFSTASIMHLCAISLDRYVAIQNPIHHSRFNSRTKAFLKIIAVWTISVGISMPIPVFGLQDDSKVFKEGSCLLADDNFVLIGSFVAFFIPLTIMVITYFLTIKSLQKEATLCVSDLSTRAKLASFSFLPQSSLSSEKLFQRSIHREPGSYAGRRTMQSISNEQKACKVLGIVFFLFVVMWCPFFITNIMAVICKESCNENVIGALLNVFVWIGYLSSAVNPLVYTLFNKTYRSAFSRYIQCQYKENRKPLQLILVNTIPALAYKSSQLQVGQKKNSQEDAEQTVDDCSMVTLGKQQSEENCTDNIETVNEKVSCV
# Sequence of D(2) dopamine receptor (P61169 whole entry): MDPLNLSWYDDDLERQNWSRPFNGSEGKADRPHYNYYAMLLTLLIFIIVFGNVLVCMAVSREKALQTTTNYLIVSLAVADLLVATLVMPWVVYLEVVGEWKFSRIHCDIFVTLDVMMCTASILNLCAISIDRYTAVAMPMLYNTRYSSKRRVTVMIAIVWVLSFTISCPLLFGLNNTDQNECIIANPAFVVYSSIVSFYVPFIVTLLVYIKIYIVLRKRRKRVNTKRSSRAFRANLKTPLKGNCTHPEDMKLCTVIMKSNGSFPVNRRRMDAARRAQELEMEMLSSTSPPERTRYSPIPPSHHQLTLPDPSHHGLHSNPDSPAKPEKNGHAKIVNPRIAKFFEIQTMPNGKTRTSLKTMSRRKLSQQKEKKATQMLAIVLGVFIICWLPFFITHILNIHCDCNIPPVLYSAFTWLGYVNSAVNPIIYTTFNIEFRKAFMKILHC
structure (smiles),measurement,setting,value
Cc1cccc2nc(N3CCN(C(C(=O)O)c4ccccc4)CC3)c3cccn3c12 (centres undefined),Ki,[1],44 nM
CN1CCN(c2nc3cc(F)ccc3n3cccc23)CC1,ID50,Rattus norvegicus,Dose-dependent effect
same,ED50,Rattus norvegicus,0.6 mg/kg
same,pD2,[2],6.79
same,Ki,[1],0.8 nM
same,pD2,[3],inactive
same,Ki,[4],> 10 µM
same,Intrinsic activity,[5],0.6
same,Ki,[6],124 nM
same,pD2,[7],inactive
same,Ki,[8],0.138 µM
O=C(CN1CCN(c2nc3cc(F)ccc3n3cccc23)CC1)NO,ED50,Rattus norvegicus,0.05 mg/kg
same,Ki,[1],2.2 nM
c1ccc2nc(N3CCNCC3)ccc2c1 [QUIPAZINE],Ki,[1],0.96 nM
same,Ki,[4],> 10 µM
Fc1ccc2c(c1)nc(N1CCN(Cc3nnn[nH]3)CC1)c1cccn12,Ki,[1],65 nM
Fc1ccc2c(c1)nc(N1CCN(Cc3ccccc3)CC1)c1cccn12,Ki,[9],13 nM
O=c1[nH]nc(CN2CCN(c3nc4cc(F)ccc4n4cccc34)CC2)o1,Ki,[1],127 nM
Cc1cccc2nc(N3CCN(CC(=O)NO)CC3)c3cccn3c12,Ki,[1],3 nM
CS(=O)(=O)NC(=O)CN1CCN(c2nc3cc(F)ccc3n3cccc23)CC1,Ki,[1],246 nM
O=C(O)CN1CCN(c2nc3cc(O)ccc3n3cccc23)CC1,Ki,[1],2.1 nM
O=c1[nH]nc(CN2CCN(c3nc4cc(F)ccc4n4cccc34)CC2)[nH]1,Ki,[1],17 nM
Fc1ccc2c(c1)nc(N1CCN(Cc3nnc[nH]3)CC1)c1cccn12,Ki,[1],3.4 nM
same,pD2,[3],inactive
same,pD2,[10],inactive
same,IC50,[11],8.51 µM
same,pD2,[7],inactive
"NC(CO)C(=O)N1CCN(c2nc3cc(F)ccc3n3cccc23)CC1 (single isomer, unassigned)",Ki,[1],237 nM
CN1CCN(c2nc3cc(O)ccc3n3cccc23)CC1,Ki,[9],0.7 nM
Cc1cccc2nc(N3CCN(C)CC3)c3cccn3c12,Ki,[9],0.8 nM
same,Ki,[8],> 10 µM
O=C(O)CN1CCN(c2ccc3ccccc3n2)CC1,Ki,D(2) dopamine receptor,919 nM
same,Ki,[1],11.2 nM
same,Ki,[12],> 10 µM
same,Ki,[4],5.75 µM
same,Ki,[6],> 10000 nM
same,Ki,D(1A) dopamine receptor,> 10 µM
same,Ki,[8],> 10 µM
Cc1cccc2nc(N3CCN(C(CO)c4ccccc4)CC3)c3cccn3c12 (centres undefined),Ki,[1],79 nM
